From ChEMBL document CHEMBL5661979, “Pharmacological inhibition of BMK1 suppresses tumor growth through promyelocytic leukemia protein” (Cancer Cell, 2010) come the findings set out here.

Data set [1] is described as follows: MRT in Sprague-Dawley rat at 2 mg/kg, po measured up to 8 hrs by LC-MS/MS analysis. The settings on record: in vivo. The format is ADME, organism-based.
Another data set has as its target Scaffold protein ILK (Homo sapiens, UniProt Q13418). The data set can be described thus: Inhibition of ILK in human HeLa cells lysate pre incubated for 15 mins followed by ATP acyl phosphate probe addition and measured after 10 mins by LC-MS/MS analysis. The data set is classed as subcellular.
A short description of data set [2]: Inhibition of PKD1/2 in human HeLa cells lysate pre incubated for 15 mins followed by ATP acyl phosphate probe addition and measured after 10 mins by LC-MS/MS analysis. The data set is classed as subcellular.
Data set [3] concerns the target Cyclin-dependent kinase 13 (Homo sapiens, UniProt Q14004). The data set can be described thus: Inhibition of CHED in human HeLa cells lysate pre incubated for 15 mins followed by ATP acyl phosphate probe addition and measured after 10 mins by LC-MS/MS analysis. The format is subcellular. The method in brief: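 KiNativ profiling in HeLa lysate (5 mg/mL total protein). Lysate incubated 15 min with inhibitor at 50, 10, 2, 0.8 or 0 μM. ATP or ADP acylphosphate probe then added (5 μM final) and reacted 10 min. Reaction stopped with urea and analysed by targeted MS, using up to four fragment ions per kinase peptide-probe conjugate. % inhibition taken against untreated lysate. Run in duplicate.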

Data set [4] can be described thus: Cmax in Sprague-Dawley rat at 1 mg/kg, iv measured up to 8 hrs by LC-MS/MS analysis. The settings on record: in vivo. The data set is classed as ADME, organism-based.
The target in data set [5] is Serine/threonine-protein kinase N2 (Homo sapiens, UniProt Q16513). The data set can be described thus: Inhibition of PKN2 in human HeLa cells lysate pre incubated for 15 mins followed by ATP acyl phosphate probe addition and measured after 10 mins by LC-MS/MS analysis. The data set is classed as subcellular.
Sequence of Serine/threonine-protein kinase N2 (Q16513 whole entry): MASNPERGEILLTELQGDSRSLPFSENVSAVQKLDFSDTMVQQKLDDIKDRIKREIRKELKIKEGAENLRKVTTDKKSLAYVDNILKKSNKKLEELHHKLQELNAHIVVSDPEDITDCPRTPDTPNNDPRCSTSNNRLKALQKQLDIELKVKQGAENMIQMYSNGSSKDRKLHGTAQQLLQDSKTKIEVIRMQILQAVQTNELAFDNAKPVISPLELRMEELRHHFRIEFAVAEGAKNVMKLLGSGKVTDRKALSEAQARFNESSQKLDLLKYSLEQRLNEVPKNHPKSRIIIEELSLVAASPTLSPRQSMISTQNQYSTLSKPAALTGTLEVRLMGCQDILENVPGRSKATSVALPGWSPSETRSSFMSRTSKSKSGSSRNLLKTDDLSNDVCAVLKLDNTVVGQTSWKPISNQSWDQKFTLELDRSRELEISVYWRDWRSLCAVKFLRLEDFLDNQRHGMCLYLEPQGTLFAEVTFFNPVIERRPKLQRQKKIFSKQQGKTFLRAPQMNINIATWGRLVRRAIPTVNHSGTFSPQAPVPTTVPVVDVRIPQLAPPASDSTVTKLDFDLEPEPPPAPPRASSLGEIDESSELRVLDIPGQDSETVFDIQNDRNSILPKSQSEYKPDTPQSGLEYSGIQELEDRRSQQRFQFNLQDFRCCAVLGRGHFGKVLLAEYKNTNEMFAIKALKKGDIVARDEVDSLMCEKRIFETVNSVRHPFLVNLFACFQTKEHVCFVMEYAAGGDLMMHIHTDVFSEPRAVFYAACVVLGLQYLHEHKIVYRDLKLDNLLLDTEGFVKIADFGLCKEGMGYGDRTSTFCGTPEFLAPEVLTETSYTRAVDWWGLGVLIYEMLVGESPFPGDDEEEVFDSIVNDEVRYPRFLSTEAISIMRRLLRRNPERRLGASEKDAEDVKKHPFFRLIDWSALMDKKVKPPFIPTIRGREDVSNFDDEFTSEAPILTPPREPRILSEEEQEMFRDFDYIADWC
In data set [6] the target is T1, Aurora kinase A (Homo sapiens) (UniProt O14965).
T1 sequence (whole entry): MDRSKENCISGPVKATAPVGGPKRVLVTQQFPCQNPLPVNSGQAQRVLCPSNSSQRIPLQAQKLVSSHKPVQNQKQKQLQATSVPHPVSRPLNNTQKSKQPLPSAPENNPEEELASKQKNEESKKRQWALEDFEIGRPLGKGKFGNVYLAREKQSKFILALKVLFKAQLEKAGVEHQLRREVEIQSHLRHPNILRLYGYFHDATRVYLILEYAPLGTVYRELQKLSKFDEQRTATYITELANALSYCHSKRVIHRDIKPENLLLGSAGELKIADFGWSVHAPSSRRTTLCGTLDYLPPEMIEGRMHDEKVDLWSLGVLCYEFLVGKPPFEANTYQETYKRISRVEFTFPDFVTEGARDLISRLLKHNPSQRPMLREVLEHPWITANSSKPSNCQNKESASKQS
The data set can be described thus: Inhibition of AurA in human HeLa cells lysate at 2 uM pre incubated for 15 mins followed by ATP acyl phosphate probe addition and measured after 10 mins by LC-MS/MS analysis relative to control. The format is subcellular. The following applies: time 25.0 min. The method in brief:
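KiNativ-type profiling in HeLa lysate (5 mg/mL total protein). Lysate preincubated 15 min with inhibitor at 50, 10, 2, 0.8 or 0 μM, then ATP or ADP acylphosphate probe added (5 μM final) for 10 min. Reaction stopped with urea and analysed by targeted MS, using up to four fragment ions per kinase peptide-probe conjugate. % inhibition calculated against untreated lysate. Duplicate reactions.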

Data set [7] addresses T2, Serine/threonine-protein kinase TAO2 (Homo sapiens) (UniProt Q9UL54).
T2 sequence (whole entry): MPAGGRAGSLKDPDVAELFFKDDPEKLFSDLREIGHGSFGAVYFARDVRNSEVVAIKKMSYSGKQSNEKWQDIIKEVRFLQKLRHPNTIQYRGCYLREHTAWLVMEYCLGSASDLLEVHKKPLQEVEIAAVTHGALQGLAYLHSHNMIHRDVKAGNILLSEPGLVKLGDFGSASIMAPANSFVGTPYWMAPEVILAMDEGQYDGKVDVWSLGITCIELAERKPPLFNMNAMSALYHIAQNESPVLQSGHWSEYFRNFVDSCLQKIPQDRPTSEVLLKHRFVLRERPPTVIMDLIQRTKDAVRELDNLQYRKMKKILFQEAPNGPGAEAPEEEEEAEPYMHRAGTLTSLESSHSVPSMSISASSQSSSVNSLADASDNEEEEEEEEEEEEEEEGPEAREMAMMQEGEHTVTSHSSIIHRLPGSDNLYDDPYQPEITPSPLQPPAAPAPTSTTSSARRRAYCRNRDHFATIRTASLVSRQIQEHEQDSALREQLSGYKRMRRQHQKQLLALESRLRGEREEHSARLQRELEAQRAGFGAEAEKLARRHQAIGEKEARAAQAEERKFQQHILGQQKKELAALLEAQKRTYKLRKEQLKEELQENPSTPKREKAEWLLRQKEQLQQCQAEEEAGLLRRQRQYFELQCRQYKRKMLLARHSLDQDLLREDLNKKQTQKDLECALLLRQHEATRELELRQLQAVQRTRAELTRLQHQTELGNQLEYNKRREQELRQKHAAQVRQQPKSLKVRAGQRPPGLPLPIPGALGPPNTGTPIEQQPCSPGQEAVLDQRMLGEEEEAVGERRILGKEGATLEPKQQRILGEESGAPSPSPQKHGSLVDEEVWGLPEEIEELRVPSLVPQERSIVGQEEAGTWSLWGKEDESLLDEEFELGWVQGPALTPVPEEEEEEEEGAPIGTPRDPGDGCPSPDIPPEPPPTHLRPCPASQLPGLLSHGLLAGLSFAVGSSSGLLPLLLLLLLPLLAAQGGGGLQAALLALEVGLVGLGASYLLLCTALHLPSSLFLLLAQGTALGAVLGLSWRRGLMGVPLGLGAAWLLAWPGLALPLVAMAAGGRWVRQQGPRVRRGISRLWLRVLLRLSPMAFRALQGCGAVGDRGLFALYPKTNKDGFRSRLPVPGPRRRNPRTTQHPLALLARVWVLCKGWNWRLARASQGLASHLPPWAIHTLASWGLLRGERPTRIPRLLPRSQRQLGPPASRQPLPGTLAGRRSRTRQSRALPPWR
The experiment in a line: Inhibition of TAO2 in human HeLa cells lysate at 2 uM pre incubated for 15 mins followed by ATP acyl phosphate probe addition and measured after 10 mins by LC-MS/MS analysis relative to control. The format is subcellular. The settings on record: time 25.0 min.

Another data set deals with HeLa. The data set can be described thus: Antitumor activity against human HeLa cells xenografted in NOD/SCID mouse assessed as decrease in BrdU incorporation in cell nuclei in tumor at 50 mg/kg, ip by fluorescence microscopic analysis. The data set is classed as functional, organism-based. The method in brief:
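HeLa or LL/2 tumor sections from treated and control xenograft mice were stained with anti-BrdU antibody and DAPI and imaged by fluorescence microscopy. n = 6 mice, 9 slices.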
(In general: A xenograft is tissue or cells of one species grown in another, often human tumour cells in immunodeficient mice.)

Data set [8] addresses Serine/threonine-protein kinase PLK4 (Homo sapiens, UniProt O00444). The data set can be described thus: Binding affinity to PLK4 (unknown origin) assessed as dissociation constant by ATP-competition binding assay.
In data set [9] the target is Macrophage-stimulating protein receptor (Homo sapiens, UniProt Q04912). The experiment in a line: Inhibition of RON in human HeLa cells lysate at 2 uM pre incubated for 15 mins followed by ADP acyl phosphate probe addition and measured after 10 mins by LC-MS/MS analysis relative to control. The settings on record: time 25.0 min. The format is subcellular.
Sequence of Macrophage-stimulating protein receptor (Q04912 25-304 limits assumed): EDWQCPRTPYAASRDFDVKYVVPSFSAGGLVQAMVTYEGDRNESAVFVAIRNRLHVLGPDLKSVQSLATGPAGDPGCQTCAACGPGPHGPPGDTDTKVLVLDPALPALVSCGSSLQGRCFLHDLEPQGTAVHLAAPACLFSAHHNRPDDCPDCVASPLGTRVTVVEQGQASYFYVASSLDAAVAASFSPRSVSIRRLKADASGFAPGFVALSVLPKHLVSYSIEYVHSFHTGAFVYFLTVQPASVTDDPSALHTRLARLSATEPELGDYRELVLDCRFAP
Sequence of Macrophage-stimulating protein receptor (Q04912 310-1400 limits assumed): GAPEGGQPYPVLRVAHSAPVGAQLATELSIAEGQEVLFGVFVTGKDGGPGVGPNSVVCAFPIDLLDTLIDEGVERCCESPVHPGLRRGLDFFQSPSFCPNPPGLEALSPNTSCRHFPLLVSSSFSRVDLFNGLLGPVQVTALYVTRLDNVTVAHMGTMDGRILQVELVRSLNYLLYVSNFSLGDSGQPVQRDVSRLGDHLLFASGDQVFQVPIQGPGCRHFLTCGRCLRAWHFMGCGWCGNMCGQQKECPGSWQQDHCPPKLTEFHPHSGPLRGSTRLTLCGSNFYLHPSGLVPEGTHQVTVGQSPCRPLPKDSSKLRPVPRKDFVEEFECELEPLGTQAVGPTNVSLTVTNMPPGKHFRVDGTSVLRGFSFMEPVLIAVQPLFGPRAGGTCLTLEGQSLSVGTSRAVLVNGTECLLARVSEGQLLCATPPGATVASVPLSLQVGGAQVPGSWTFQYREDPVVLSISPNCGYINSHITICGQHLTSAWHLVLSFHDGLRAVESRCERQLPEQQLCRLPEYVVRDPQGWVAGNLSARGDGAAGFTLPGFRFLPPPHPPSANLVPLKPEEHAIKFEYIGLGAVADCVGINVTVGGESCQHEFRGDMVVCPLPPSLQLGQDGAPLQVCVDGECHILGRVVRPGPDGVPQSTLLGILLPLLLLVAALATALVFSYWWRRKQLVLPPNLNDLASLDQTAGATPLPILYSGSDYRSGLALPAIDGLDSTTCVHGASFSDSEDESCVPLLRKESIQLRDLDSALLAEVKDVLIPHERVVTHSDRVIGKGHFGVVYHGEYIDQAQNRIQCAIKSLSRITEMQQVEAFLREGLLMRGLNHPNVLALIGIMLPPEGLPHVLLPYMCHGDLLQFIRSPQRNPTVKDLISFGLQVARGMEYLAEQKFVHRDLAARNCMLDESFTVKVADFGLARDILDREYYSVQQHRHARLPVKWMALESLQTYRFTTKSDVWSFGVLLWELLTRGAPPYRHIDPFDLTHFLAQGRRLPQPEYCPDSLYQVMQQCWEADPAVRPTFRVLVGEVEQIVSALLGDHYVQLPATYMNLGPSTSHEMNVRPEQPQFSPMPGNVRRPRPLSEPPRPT
The target in data set [10] is MAP/microtubule affinity-regulating kinase 3 (Homo sapiens, UniProt P27448). The experiment in a line: Inhibition of MARK3 in human HeLa cells lysate pre incubated for 15 mins followed by ATP acyl phosphate probe addition and measured after 10 mins by LC-MS/MS analysis. The format is subcellular.
Sequence of MAP/microtubule affinity-regulating kinase 3 (P27448 whole entry): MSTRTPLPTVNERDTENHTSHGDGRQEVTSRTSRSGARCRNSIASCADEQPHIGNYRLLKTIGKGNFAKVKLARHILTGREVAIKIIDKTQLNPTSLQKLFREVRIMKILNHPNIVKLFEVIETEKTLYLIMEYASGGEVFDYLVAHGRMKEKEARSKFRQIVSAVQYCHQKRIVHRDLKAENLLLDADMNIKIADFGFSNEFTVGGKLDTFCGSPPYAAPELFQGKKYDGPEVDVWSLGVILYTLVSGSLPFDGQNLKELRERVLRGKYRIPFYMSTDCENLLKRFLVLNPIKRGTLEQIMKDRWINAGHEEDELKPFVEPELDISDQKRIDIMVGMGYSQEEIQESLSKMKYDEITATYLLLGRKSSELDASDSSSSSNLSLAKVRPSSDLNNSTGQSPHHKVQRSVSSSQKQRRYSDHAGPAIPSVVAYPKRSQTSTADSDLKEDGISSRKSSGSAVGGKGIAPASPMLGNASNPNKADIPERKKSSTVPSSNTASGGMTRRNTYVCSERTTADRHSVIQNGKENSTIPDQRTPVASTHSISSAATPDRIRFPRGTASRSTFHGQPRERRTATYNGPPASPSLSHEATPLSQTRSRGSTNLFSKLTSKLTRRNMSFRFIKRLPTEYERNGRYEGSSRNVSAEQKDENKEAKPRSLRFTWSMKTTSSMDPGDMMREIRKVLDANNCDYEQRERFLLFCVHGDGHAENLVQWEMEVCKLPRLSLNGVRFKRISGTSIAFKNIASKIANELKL

Calls of active or inactive are those of the source. No cut-off for these calls is given here.

Sequence of Scaffold protein ILK (Q13418 whole entry): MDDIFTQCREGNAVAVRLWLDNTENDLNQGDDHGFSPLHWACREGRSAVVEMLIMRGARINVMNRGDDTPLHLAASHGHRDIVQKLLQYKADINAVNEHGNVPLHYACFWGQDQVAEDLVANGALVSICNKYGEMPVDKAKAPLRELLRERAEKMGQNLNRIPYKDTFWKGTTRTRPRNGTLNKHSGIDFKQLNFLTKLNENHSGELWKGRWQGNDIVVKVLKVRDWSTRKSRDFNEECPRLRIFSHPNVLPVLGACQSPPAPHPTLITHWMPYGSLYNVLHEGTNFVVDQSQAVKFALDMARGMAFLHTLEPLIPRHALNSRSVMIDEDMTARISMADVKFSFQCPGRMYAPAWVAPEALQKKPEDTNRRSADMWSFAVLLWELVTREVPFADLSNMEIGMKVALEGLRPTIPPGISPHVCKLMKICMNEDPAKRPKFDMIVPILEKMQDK
Sequence of Cyclin-dependent kinase 13 (Q14004 whole entry, the tested form may be a part): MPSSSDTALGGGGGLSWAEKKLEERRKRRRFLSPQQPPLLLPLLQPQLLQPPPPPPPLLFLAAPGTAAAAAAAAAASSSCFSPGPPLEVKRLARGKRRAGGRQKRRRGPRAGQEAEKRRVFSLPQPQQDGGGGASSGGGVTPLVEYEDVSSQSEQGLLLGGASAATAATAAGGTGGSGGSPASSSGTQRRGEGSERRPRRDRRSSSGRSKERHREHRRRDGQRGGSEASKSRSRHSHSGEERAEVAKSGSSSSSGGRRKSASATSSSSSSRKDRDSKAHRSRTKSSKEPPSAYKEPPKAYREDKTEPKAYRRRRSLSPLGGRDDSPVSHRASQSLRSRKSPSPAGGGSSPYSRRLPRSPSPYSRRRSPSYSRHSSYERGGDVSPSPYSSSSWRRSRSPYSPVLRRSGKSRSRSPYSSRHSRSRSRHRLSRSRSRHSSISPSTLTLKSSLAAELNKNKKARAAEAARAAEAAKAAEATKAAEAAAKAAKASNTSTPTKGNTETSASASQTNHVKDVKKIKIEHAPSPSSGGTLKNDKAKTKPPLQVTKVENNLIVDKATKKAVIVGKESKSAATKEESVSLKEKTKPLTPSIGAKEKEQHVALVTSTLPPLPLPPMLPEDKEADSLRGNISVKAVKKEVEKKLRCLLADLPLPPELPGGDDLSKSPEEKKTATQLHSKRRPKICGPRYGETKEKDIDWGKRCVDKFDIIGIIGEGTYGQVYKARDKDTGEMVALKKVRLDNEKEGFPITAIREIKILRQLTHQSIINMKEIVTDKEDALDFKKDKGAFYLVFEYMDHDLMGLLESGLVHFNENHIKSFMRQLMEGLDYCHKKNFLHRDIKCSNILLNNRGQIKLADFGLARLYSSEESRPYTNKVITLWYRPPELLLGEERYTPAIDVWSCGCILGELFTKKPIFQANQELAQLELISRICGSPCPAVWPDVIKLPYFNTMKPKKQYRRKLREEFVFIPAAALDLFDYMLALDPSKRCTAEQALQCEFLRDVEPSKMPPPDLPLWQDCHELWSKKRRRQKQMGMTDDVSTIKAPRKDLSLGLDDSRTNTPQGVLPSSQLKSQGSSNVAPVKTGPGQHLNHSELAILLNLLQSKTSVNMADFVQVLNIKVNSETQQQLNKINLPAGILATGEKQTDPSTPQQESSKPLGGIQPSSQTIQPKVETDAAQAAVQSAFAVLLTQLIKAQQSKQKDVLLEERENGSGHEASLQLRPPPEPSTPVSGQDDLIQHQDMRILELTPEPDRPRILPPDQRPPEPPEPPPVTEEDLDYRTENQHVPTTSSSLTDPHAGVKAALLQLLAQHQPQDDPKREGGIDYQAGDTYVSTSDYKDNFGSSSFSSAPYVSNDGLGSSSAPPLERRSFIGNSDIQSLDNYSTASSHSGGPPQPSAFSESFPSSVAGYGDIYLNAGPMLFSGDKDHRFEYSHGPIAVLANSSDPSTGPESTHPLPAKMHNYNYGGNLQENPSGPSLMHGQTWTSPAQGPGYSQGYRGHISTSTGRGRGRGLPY

In general, MRT refers to the average time that molecules of a dose stay in the body. The term IC50 denotes the midpoint of a concentration-inhibition curve. The Cmax is the peak of the concentration-time curve. The inhibition is the change of the read-out against control, counted positive when it falls. Usually Kd stands for a measure of binding affinity in units of concentration. As for `CCOc1cc(N2CCC(O)CC2)ccc1Nc1ncc2c(n1)N(C)c1ccccc1C(=O)N2C`, in [1], the MRT was 4.8 h. In addition, the IC50 (on Scaffold protein ILK; in data set [2]; in [3]; in [5]; in [10]) was over 50 µM in each case. For the same compound, the Cmax in data set [4] was determined as 927 nM. The inhibition in [6] was 7.2%; in data set [7], -8.5%; in data set [9], 23.7%. The outcome with HeLa was Active. In addition, in data set [8], the equilibrium dissociation constant (Kd) turned out to be 0.6 µM.
